Results from ChEMBL document CHEMBL1150855, “Five new prenylated stilbenes from the root bark of Lonchocarpus chiricanus” (2001).
≈ marks a conversion by molar mass, not a printed value. Calls of active or inactive are those of the source. The rule behind the calls is not given here.

Assays:
[1] = system: Aedes aegypti; assay: Larvicidal activity against Aedes aegypti larvae assessed as minimum concentration required to kill all larvae after 24 hrs by dilution test; assay type: functional
In short: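 Roughly 10 A. aegypti larvae per tube in tap water. Compound added from geometric dilutions of a 1 mg/100 µL DMSO stock, with the volume made up to 10 mL, for final 50 to 1 ppm. Tubes kept in darkness at 26-28 °C for 24 h, then lethality scored under lab light. Value is the minimal concentration (ppm) killing all larvae.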

[2] = system: Cladosporium cucumerinum; assay: Antifungal activity against Cladosporium cucumerinum at 100 ug after 2 to 3 days by bioautographic TLC assay; assay type: functional, organism-based
In short: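 Compounds in dichloromethane (1 mg/mL stock) were geometrically diluted across 1 to 0.015 mg/mL, and 10 µL of each dilution was applied to silica gel TLC plates. Plates were covered with C. cucumerinum in nutritive medium and incubated 2-3 days in moist boxes. The read-out was the minimal amount (µg) giving a clear inhibition zone on a dark gray background, up to 100 µg. Nystatin in MeOH served as the reference.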

[3] = system: Cladosporium cucumerinum; assay: Antifungal activity against Cladosporium cucumerinum after 24 hrs by agar-dilution assay; assay type: functional
In short: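 Test solutions made by geometric dilution in DMSO from a 3 mg/mL DMSO stock, added to Sabouraud agar in wells at a final 60 to 3 µg/mL. C. cucumerinum suspended in distilled water and spread over the agar. Plates sealed hermetically, 30 °C for 24 h. Value is the MIC (µg/mL). Compound-free growth controls; duplicates; nystatin reference at 10 to 0.1 µg/mL.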

[4] = system: Cladosporium cucumerinum; assay: Antifungal activity against Cladosporium cucumerinum assessed as minimum concentration required to inhibit fungal growth after 2 to 3 days by bioautographic TLC assay; assay type: functional
In short: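 Stocks at 1 mg/mL in dichloromethane (nystatin in MeOH), geometrically diluted over 1 to 0.015 mg/mL. 10 µL of each dilution applied to silica gel TLC plates. Plates then covered with C. cucumerinum in nutritive medium and held 2-3 days in a moist atmosphere. Clear zones read against a dark grey background. Value is the minimal amount (µg) inhibiting growth; nystatin reference.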

COc1cc(/C=C/c2ccccc2)cc(OC)c1 [3,5-O-DIMETHYLPINOSYLVIN]
Activity [1]: 3 ppm
Activity [2]: inactive

CC(C)=CCc1c(O)cc(/C=C/c2ccccc2)cc1O [CHIRICANINE A]
MIC [3]: 30 µg/mL (≈ 107 µM)
Activity [4]: 5 µg
Activity [1]: 6 ppm

CC1(C)Oc2cc(/C=C/c3ccccc3)cc(O)c2C[C@@H]1O [CHIRICANINE B]
Activity [1]: >50 ppm
Activity [2]: inactive

COc1c(CC=C(C)C)c(O)cc(/C=C/c2ccccc2)c1CC=C(C)C [CHIRICANINE C]
Activity [1]: >50 ppm
Activity [2]: inactive

CC(C)=CCc1c(O)cc2c(c1/C=C/c1ccccc1)CC(O)C(C)(C)O2 (stereo unspecified) [CHIRICANINE D]
Activity [1]: >50 ppm
Activity [2]: inactive

CC(C)=CCc1c(O)cc(O)c(CC=C(C)C)c1/C=C/c1ccccc1 [LONGISTYLINE D]
Activity [1]: 6 ppm
Activity [2]: inactive

C=C(C)[C@H]1Cc2c(ccc3c2O[C@@H]2COc4cc(OC)c(OC)cc4[C@@H]2C3=O)O1 [ROTENONE]
Activity [1]: 3 ppm

NYSTATIN
MIC [3]: 1 µg/mL
Activity [4]: 0.2 µg
